Measured values collected from several papers.
Target: Cytochrome P450 2C9 (CYP2C9, Homo sapiens, UniProt P11712)
Read-out: enzyme activity
Mode: inhibitor

Compound | assay | system | setting | measurement | result
Nc1nc(N)c2nc(CNc3ccc(C(=O)c4ccccc4)cc3)cnc2n1 | luciferase |  |  | IC50 | 25.1 µM
C[C@H]1CN(c2n[nH]c3nc(N[C@H]4CC[C@H](NS(=O)(=O)CCC(F)(F)F)CC4)ncc23)CCO1 |  |  |  | IC50 | > 100 µM
Cc1cc2c(F)c(Oc3ncnn4cc(OC[C@@H](C)O)c(C)c34)ccc2[nH]1 | fluorescence |  | 15 min | IC50 | 1.39 µM
CCCOC(=O)C1CCN(C(=O)c2ccc(N(C)Cc3cnc4nc(N)nc(N)c4n3)cc2)CC1 | luciferase |  |  | IC50 | 5.5 µM
COc1ccc2c(Cc3ccccc3F)c3n(c(=O)c2c1OC)CCc1cc2c(cc1-3)OCO2 |  |  |  | IC50 | > 10 µM
CCc1cc(/C(C)=N/OCc2ccc(C3CCCCC3)c(C(F)(F)F)c2)ccc1CN1CC(C(=O)O)C1 |  | human, liver microsomes | 20 min | IC50 | ~1.3 µM
O=C(NCCN1CCCC1)c1cc(-c2ccc(CN3CCOCC3)cc2)nc2ccc(F)cc12 |  | human, liver microsomes |  | IC50 | > 100 µM
COc1ccn2c(Nc3ccccc3F)c(-c3ccncn3)nc2c1 |  |  |  | IC50 | 0.41 µM
C[C@@H](c1ccc2nccn2c1)n1nnc2ncc(-c3cnn(C)c3)nc21 |  | human, liver microsomes | pH 7.4 | IC50 | 4.7 µM
Ic1ccc(CSCn2ccnc2)cc1 |  | MFC | 30 min, pH 7.4 | IC50 | 0.155 µM
Cc1ccc2nc(-c3ccccc3)c(CNc3ccc(F)cc3)n2c1 |  |  |  | IC50 | 0.41 µM
Cc1cc(C)c2c(c1)[C@@H](N(Cc1cc(C(F)(F)F)cc(C(F)(F)F)c1)c1nnn(C)n1)CCCN2C[C@H]1CC[C@H](C(=O)O)CC1 |  | human, liver microsomes | pH 7.4 | Ki | 0.57 µM
Nc1nc(N)c2nc(CNc3ccc(C(=O)NCCc4ccccc4)cc3)cnc2n1 | luciferase |  |  | IC50 | 18.6 µM
COc1ccc2c(Cc3ccccc3F)c3[n+](cc2c1OC)CCc1cc2c(cc1-3)OCO2 |  |  |  | IC50 | > 10 µM
C=CC(=O)Nc1cc(Nc2nccc(Nc3cc(Cl)c(F)cc3C(C)(C)O)n2)c(OC)cc1N1CC[C@@H](N(C)C)C1 |  | human, liver microsomes |  | IC50 | > 30 µM
